PPC-1+TRAIL kill: PPC-1 cancer cell killing with TRAIL present; PPC-1 cells + TRAIL, ATPLite viability luminescence; cell killing (% activity), % at 4 µM or 5 µM; 220,000 tested, 0.41% active; AID 1443;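 active = cell killing above 50% in the first pass at 4 µM, then a duplicate retest at 5 µM averaging 50% or more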
TRAIL sens C8: caspase-8 TRAIL sensitization; 360,000 tested, 1% active; inhibition (viability loss, TRAIL sensitization), % at 10 µM; NB7+C8 cells + TRAIL, ATPlite viability luminescence; AID 624354;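 active = compounds causing at least 50% loss of cell viability in the single-dose screen, relative to plate controls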
FLuc stim CS: firefly luciferase counter-screen for stimulation assays. P08659. ATPlite luciferase biochemical, luminescence, 10 min; 0 = ATP-free wells, 1 = DMSO control. activation factor at 10 µM. 200,000 tested, under 10 active;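 active = luciferase activation factor, scaled between plate controls, of at least 2 with compound at 10 µM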
Target sequence (P08659 whole entry, looked up): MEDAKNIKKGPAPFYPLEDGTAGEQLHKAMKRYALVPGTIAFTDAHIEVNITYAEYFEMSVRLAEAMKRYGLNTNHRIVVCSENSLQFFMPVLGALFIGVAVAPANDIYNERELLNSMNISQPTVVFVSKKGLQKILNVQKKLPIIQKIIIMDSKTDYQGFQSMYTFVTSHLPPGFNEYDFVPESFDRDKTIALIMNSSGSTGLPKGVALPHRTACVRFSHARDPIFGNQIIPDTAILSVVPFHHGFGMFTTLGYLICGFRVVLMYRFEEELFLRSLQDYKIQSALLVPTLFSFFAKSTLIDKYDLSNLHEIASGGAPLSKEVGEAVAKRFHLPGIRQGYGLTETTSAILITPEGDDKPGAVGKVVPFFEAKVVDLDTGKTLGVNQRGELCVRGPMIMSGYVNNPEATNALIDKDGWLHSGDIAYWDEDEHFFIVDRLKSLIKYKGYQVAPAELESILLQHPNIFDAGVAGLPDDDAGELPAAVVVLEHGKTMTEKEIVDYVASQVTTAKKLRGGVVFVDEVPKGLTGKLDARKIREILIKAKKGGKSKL
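Assay system – cell-free luciferase reagent · Medium – PBS-based ATP solution · Dosing – test compounds dosed from 2 mM stocks in 100% DMSO · Timing – 10 min, room temperature · Technique – light output (luminescence) · Measure – luminescence gain marking luciferase activators · Controls – No-ATP low control, compound-free enzyme-plus-ATP high control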
FLuc inhib CS: counter-screen for luciferase assay inhibitors: firefly luciferase inhibition; P08659; ATPLite firefly luciferase biochemical luminescence, 10 min; inhibition, % at 10 µM; 200,000 tested, 1.5% active; AID 1006;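 active = inhibition above about 50% when tested at 10 µM, limit read from the data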
PPC-1 tox: PPC-1 cell cytotoxicity; cytotoxicity, % at 5 µM; PPC-1 viability, ATPlite luminescence, overnight; shares compounds with PPC-1+TRAIL kill; AID 1447; 1,200 tested, 50% active;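 active = reconfirmed compounds whose average cytotoxicity reaches 50% or more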
Of the large screens only hits and unclear results are named; the others gave an inactive call (follow-up assays come after a bar, where shown). An excerpt weighted towards active compounds, which were near 1.5% of everything screened.

COc1ccc(C(=O)/C=C/Nc2cccc(O)c2)cc1	PPC-1+TRAIL kill 81.8, TRAIL sens C8 61.7, FLuc inhib CS 95.2 | PPC-1 tox 82.6
O=C(Nc1ccc2c(c1)OCCO2)Nc1ccc2c(c1)OCO2	PPC-1+TRAIL kill 73.0, TRAIL sens C8 82.7, FLuc inhib CS 93.2 | PPC-1 tox 73.0
COc1ccc(NC(=O)c2ccc3c(c2)OCO3)cc1	none (no result: PPC-1+TRAIL kill, FLuc stim CS, FLuc inhib CS)
Cc1ccc(C(=O)n2c(=S)nc3ccccn32)cc1	PPC-1+TRAIL kill 91, FLuc inhib CS 96 (no result: TRAIL sens C8) | PPC-1 tox 90
COCCN(C(=O)CSc1nnc(-c2ccc(C(C)(C)C)cc2)n1N)c1c(N)n(CC(C)C)c(=O)[nH]c1=O	none (no result: PPC-1+TRAIL kill, FLuc stim CS, FLuc inhib CS)
Cc1ccnc(NC(=O)Nc2ccc3c(c2)OCO3)c1	TRAIL sens C8 55.4, FLuc inhib CS 57.5 | PPC-1 tox inactive
CC(C)(C)c1ccc(-c2nnc(N)s2)cc1	TRAIL sens C8 71, FLuc inhib CS 87 | PPC-1 tox inactive
COCCn1c(C)cc(/C=C2/SC(=O)N(C(C)C(=O)OC)C2=O)c1C (configuration not stated)	PPC-1+TRAIL kill 53, TRAIL sens C8 63 (no result: FLuc stim CS, FLuc inhib CS) | PPC-1 tox inactive
O=S1(=O)CC(N2CCN(CCO)CC2)CN1Cc1cn(Cc2ccc(C(F)(F)F)cc2)nn1 (configuration not stated)	none (no result: PPC-1+TRAIL kill, FLuc stim CS, FLuc inhib CS)
CCOC(=O)COc1ccc2c3c(c(=O)oc2c1C)CCC3	none | PPC-1 tox inactive
CN(C)N1C(N)=C(C#N)C(c2ccccc2F)C2=C1CC(C)(C)CC2=O (configuration not stated)	none (no result: PPC-1+TRAIL kill, FLuc stim CS, FLuc inhib CS)
CCNc1c(NS(=O)(=O)c2ccc(Cl)s2)c(=O)oc2ccccc12	none (no result: PPC-1+TRAIL kill, FLuc stim CS, FLuc inhib CS)
COc1ccc(-c2csc(NC(=O)CSc3ncn[nH]3)n2)cc1OC	none
O=C(c1ccccc1)n1c(=S)nc2ccccn21	PPC-1+TRAIL kill 72, TRAIL sens C8 84, FLuc inhib CS 94 | PPC-1 tox 74
O=C(Nc1ccccc1Cl)N1C2CCC1CC(O)(c1cccnc1)C2 (configuration not stated)	none | PPC-1 tox inactive
O=C(CSc1nnc(-c2ccccc2)o1)Nc1ccccc1F	TRAIL sens C8 59 | PPC-1 tox 51
COc1ccc(OC)c(NC(=O)COC(=O)CCNc2ccccc2OC)c1	none (no result: PPC-1+TRAIL kill, FLuc stim CS, FLuc inhib CS)
COc1ccc(N2CCN(Cc3oc(CO)cc(=O)c3O)CC2)cc1	none | PPC-1 tox inactive
O=C(Nc1ccc(C(=O)OC2CCCCC2)cc1)c1ccncc1	none (no result: PPC-1+TRAIL kill, FLuc stim CS, FLuc inhib CS)
COc1ccccc1/C=C/c1onc(C)c1S(=O)(=O)N1CCC(C(=O)NC2CCCCCC2)CC1	none (no result: PPC-1+TRAIL kill, FLuc stim CS, FLuc inhib CS)
COc1ccc(NC(=O)/C(C#N)=C\c2ccc(N3CCOCC3)o2)cc1	PPC-1+TRAIL kill 55, TRAIL sens C8 65, FLuc inhib CS 84 | PPC-1 tox 58
O=C(Nc1nc(-c2ccco2)cs1)c1ccccc1	none
CCC(C)(C)c1ccc(OCCCC[n+]2cccc(C)c2C)c(C(C)(C)CC)c1	PPC-1+TRAIL kill 62 (no result: FLuc stim CS, FLuc inhib CS) | PPC-1 tox 58
Cc1nc(CN2CCN(C(=O)NC3(c4ccccc4)CC3)CC2)cs1	none | PPC-1 tox inactive
CCN(CC(=O)Nc1cccc(C#N)c1)CC(=O)Nc1cccc(OC)c1	none
O=C(c1cccs1)N1C[C@@H](n2cc(C3CC3)nn2)[C@H](O)C[C@@H]1c1ccccc1	none (no result: PPC-1+TRAIL kill, FLuc stim CS, FLuc inhib CS)
CCCCC(=O)Nc1ccccc1Oc1ccccc1	none | PPC-1 tox inactive
CN(C)c1ncnc2c1ncn2C1OC(CO)C(O)C1O (configuration not stated)	TRAIL sens C8 69 | PPC-1 tox inactive
Cc1ccc(NC(=O)Cc2ccc(Cl)cc2)cc1S(=O)(=O)N1CCCCCC1	none (no result: PPC-1+TRAIL kill, FLuc stim CS, FLuc inhib CS)
CC1CN(C(=O)COC(=O)c2ccc(N(C)C)cc2)CC(C)O1 (configuration not stated)	none
CCN(CC)C(=O)C(Sc1ccccc1)c1ccccc1 (configuration not stated)	none | PPC-1 tox inactive
COc1ccc(N/C=C\C(=O)c2ccc3c(c2)OCO3)cc1	PPC-1+TRAIL kill 68.5, TRAIL sens C8 69.0, FLuc inhib CS 88.7 | PPC-1 tox 59.4
CCn1c(C(=O)N2CCc3ccccc3C2)cc2oc3ccccc3c21	none | PPC-1 tox inactive
O=C(COc1ccc(Cl)cc1Cl)Nc1ccc(Cl)cn1	PPC-1+TRAIL kill 59, TRAIL sens C8 65, FLuc inhib CS 86 | PPC-1 tox 59
CCc1nn2cc(-c3ccccc3)nc2s1	PPC-1+TRAIL kill 57.6, TRAIL sens C8 70.8, FLuc inhib CS 88.8 | PPC-1 tox 56.9
O=C1C(c2ccnc3ccccc23)=C(O)c2ccccc21	PPC-1+TRAIL kill 84, TRAIL sens C8 89, FLuc inhib CS 90 | PPC-1 tox 86
